The source of these data is ChEMBL document CHEMBL4043093, “2-Oxo-3, 4-dihydropyrimido[4, 5-d]pyrimidinyl derivatives as new irreversible pan fibroblast growth factor receptor (FGFR) inhibitors” (Eur J Med Chem, 2017).

Assay [1] concerns the target Serine/threonine-protein kinase Nek3 (Homo sapiens) (UniProt P51956). The assay can be described thus: Inhibition of wild-type human full length NEK3 (M1 to R506 residues) expressed in HEK293 cells assessed as residual activity at 1000 nM after 30 mins by Kinomescan method relative to control. It counts as cell-based. The method, boiled down: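 Single-concentration screen at 1 µM across a 456-kinase KINOMEscan panel. The read-out is Percent Control for each kinase.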

In assay [2] the target is Dual specificity protein kinase CLK2 (Homo sapiens) (UniProt P49760). Description: Inhibition of wild-type human partial length CLK2 (D144 to R498 residues) expressed in Escherichia coli BL21 assessed as residual activity at 1000 nM after 30 mins by Kinomescan method relative to control.
Dual specificity protein kinase CLK2 (Homo sapiens), sequence (P49760 whole entry, looked up, the tested form may be a part): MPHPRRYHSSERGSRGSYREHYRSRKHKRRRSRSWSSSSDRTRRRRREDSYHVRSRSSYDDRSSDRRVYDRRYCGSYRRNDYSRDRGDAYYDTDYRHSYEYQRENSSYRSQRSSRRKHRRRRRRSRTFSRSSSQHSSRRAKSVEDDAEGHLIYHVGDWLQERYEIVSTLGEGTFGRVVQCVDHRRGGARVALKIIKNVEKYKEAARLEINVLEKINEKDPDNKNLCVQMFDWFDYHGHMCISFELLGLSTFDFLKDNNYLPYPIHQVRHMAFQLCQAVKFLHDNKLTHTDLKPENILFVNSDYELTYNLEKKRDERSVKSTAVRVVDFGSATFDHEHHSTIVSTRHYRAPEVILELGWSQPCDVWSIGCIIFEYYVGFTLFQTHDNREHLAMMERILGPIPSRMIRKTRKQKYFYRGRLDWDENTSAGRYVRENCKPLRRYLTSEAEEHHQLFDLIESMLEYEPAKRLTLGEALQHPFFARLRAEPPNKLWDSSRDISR
Assay [3] addresses Serine/threonine-protein kinase mTOR (Homo sapiens) (UniProt P42345). The assay can be described thus: Inhibition of wild-type human partial length MTOR (L1382 to W2549 residues) expressed in HEK293 cells assessed as residual activity at 1000 nM after 30 mins by Kinomescan method relative to control. It counts as cell-based.
Assay [4] deals with Serine/threonine-protein kinase PAK 6 (Homo sapiens) (UniProt Q9NQU5). The assay can be described thus: Inhibition of wild-type human partial length PAK6 (N298 to C681 residues) expressed in Escherichia coli BL21 assessed as residual activity at 1000 nM after 30 mins by Kinomescan method relative to control.
Serine/threonine-protein kinase PAK 6 (Homo sapiens), sequence (Q9NQU5 whole entry, looked up, the tested form may be a part): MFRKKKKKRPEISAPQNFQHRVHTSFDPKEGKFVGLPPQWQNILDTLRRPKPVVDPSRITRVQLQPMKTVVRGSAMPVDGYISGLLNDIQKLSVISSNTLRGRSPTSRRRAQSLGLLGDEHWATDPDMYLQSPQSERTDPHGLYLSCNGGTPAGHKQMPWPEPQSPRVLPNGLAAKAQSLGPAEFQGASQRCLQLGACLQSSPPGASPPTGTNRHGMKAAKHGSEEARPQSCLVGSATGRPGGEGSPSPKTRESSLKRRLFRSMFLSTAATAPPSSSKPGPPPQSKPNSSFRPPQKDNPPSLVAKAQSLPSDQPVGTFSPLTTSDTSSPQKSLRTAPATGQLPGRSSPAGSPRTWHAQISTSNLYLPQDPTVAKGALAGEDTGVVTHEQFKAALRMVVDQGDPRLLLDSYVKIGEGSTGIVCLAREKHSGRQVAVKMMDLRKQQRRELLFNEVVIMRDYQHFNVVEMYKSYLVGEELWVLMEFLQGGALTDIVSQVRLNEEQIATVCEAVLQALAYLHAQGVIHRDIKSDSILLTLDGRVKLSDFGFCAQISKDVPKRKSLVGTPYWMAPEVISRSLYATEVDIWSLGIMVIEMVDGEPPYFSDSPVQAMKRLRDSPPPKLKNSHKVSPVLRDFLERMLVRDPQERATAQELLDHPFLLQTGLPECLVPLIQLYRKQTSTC

Serine/threonine-protein kinase Nek3 (Homo sapiens), sequence (P51956 whole entry, the tested form may be a part): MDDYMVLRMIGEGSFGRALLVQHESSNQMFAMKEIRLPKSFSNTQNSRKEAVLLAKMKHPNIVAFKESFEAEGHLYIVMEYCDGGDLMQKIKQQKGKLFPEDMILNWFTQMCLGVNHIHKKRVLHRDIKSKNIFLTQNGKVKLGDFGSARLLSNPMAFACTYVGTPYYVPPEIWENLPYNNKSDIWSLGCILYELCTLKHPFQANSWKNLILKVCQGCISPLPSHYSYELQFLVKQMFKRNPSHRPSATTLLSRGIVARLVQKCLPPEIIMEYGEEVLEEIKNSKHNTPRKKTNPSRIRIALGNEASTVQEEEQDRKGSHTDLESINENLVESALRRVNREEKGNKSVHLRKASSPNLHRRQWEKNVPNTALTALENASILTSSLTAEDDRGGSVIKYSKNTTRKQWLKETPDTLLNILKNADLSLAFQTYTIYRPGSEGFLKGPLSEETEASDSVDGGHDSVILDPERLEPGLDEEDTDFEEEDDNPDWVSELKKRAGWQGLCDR

`COc1cc(OC)c(Cl)c(N2Cc3cnc(Nc4ccc(F)cc4)nc3N(C3CCN(C(=O)/C=C/CN(C)C)CC3)C2=O)c1Cl`: the Activity in assay [1] was found to be 79%; in assay [2], 100%; in assay [3], 93%; in assay [4] it was 100%.
